Laboratory results reported in ChEMBL document CHEMBL3085670, “Synthesis, biological evaluation and docking studies of 4-aryloxymethyl coumarins derived from substructures and degradation products of vancomycin” (2013).
In brackets after ≈: the same amount, converted by molar mass.

How the values were obtained:
Assay type in all cases: functional
Pseudomonas aeruginosa = assay: Antibacterial activity against Pseudomonas aeruginosa ATCC 25619 after 24 hrs by broth microdilution method; settings: ATCC 25619, 24 h
Summary of the method: (§1)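 Broth dilution MIC, with ciprofloxacin as the comparator. Nine […] serial dilutions of each drug (10^-1 to 10^-9) were made in brain heart infusion (BHI) broth. Stock culture was diluted into BHI, and this suspension was added to each dilution tube. Tubes were incubated 24 h at 37 °C, and the MIC was read by turbidity.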

Candida albicans [1] = assay: Antifungal activity against Candida albicans ATCC 2091 after 24 hrs by broth microdilution method; settings: ATCC 2091, 24 h
Summary of the method: (§2)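 Broth dilution MIC, with fluconazole as the comparator. Each drug was serially diluted tenfold in BHI broth over nine tubes (10^-1 to 10^-9). Each tube received a suspension of stock culture diluted in BHI. Tubes were kept 24 h at 37 °C, and growth was judged by turbidity.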

Escherichia coli = assay: Antibacterial activity against Escherichia coli ATCC 25922 after 24 hrs by broth microdilution method; settings: ATCC 25922, 24 h; summary of the method: as §1
Enterococcus faecalis = assay: Antibacterial activity against Enterococcus faecalis ATCC 35550 after 24 hrs by broth microdilution method; settings: ATCC 35550, 24 h; summary of the method: as §1
Aspergillus niger [2] = assay: Antifungal activity against Aspergillus niger ATCC 9029 after 24 hrs by broth microdilution method; settings: ATCC 9029, 24 h; summary of the method: as §2
Staphylococcus aureus = assay: Antibacterial activity against Staphylococcus aureus ATCC 12598 after 24 hrs by broth microdilution method; settings: ATCC 12598, 24 h; summary of the method: as §1
Aspergillus niger [3] = assay: Ratio of fluconazole MIC to compound MIC for Aspergillus niger ATCC 9029 after 24 hrs by broth microdilution method
Candida albicans [4] = assay: Ratio of fluconazole MIC to compound MIC for Candida albicans ATCC 2091 after 24 hrs by broth microdilution method

## CCOC(=O)c1cc(O)c(OCc2cc(=O)oc3c2ccc2ccccc23)c(O)c1
Pseudomonas aeruginosa
  MIC: 100 µg/mL (≈ 246 µM)
Candida albicans [1]
  MIC: 100 µg/mL (≈ 246 µM)
Escherichia coli
  MIC: 100 µg/mL (≈ 246 µM)
Enterococcus faecalis
  MIC: 0.2 µg/mL (≈ 0.492 µM)
Aspergillus niger [2]
  MIC: 100 µg/mL (≈ 246 µM)
Staphylococcus aureus
  MIC: 1.6 µg/mL (≈ 3.94 µM)

## CCOC(=O)c1cc(O)c(OCc2cc(=O)oc3ccc(C)cc23)c(O)c1
Pseudomonas aeruginosa
  MIC: 100 µg/mL (≈ 270 µM)
Candida albicans [1]
  MIC: 100 µg/mL (≈ 270 µM)
Escherichia coli
  MIC: 100 µg/mL (≈ 270 µM)
Enterococcus faecalis
  MIC: 0.2 µg/mL (≈ 0.54 µM)
Aspergillus niger [2]
  MIC: 100 µg/mL (≈ 270 µM)
Staphylococcus aureus
  MIC: 1.6 µg/mL (≈ 4.32 µM)

## CCOC(=O)C(Cc1ccc(OCc2cc(=O)oc3cc(OC)ccc23)cc1)NC(=O)c1ccccc1 (stereo unspecified)
Pseudomonas aeruginosa
  MIC: 100 µg/mL (≈ 199 µM)
Candida albicans [1]
  MIC: 0.2 µg/mL (≈ 0.399 µM)
Aspergillus niger [3]
  Ratio: 40
Escherichia coli
  MIC: 100 µg/mL (≈ 199 µM)
Enterococcus faecalis
  MIC: 0.8 µg/mL (≈ 1.6 µM)
Aspergillus niger [2]
  MIC: 0.2 µg/mL (≈ 0.399 µM)
Staphylococcus aureus
  MIC: 100 µg/mL (≈ 199 µM)
Candida albicans [4]
  Ratio: 80

## CCOC(=O)C(Cc1ccc(OCc2cc(=O)oc3cc(Cl)ccc23)cc1)NC(=O)c1ccccc1 (stereo unspecified)
Pseudomonas aeruginosa
  MIC: 100 µg/mL (≈ 198 µM)
Candida albicans [1]
  MIC: 50 µg/mL (≈ 98.8 µM)
Aspergillus niger [3]
  Ratio: 40
Enterococcus faecalis
  MIC: 0.2 µg/mL (≈ 0.395 µM)
Aspergillus niger [2]
  MIC: 0.2 µg/mL (≈ 0.395 µM)

## O=C(O)c1cn(C2CC2)c2cc(N3CCNCC3)c(F)cc2c1=O [CIPROFLOXACIN]
Enterococcus faecalis
  MIC: 2 µg/mL (≈ 6.04 µM)
Staphylococcus aureus
  MIC: 2 µg/mL (≈ 6.04 µM)

## CCOC(=O)c1cc(O)c(OCc2cc(=O)oc3ccc(Cl)cc23)c(O)c1
Pseudomonas aeruginosa
  MIC: 100 µg/mL (≈ 256 µM)
Candida albicans [1]
  MIC: 100 µg/mL (≈ 256 µM)
Escherichia coli
  MIC: 100 µg/mL (≈ 256 µM)
Enterococcus faecalis
  MIC: 0.2 µg/mL (≈ 0.512 µM)
Aspergillus niger [2]
  MIC: 100 µg/mL (≈ 256 µM)
Staphylococcus aureus
  MIC: 0.4 µg/mL (≈ 1.02 µM)

## CCOC(=O)C(Cc1ccc(OCc2cc(=O)oc3ccc(C)cc23)cc1)NC(=O)c1ccccc1 (stereo unspecified)
Pseudomonas aeruginosa
  MIC: 100 µg/mL (≈ 206 µM)
Candida albicans [1]
  MIC: 0.2 µg/mL (≈ 0.412 µM)
Aspergillus niger [3]
  Ratio: 40
Escherichia coli
  MIC: 100 µg/mL (≈ 206 µM)
Enterococcus faecalis
  MIC: 0.8 µg/mL (≈ 1.65 µM)
Aspergillus niger [2]
  MIC: 0.2 µg/mL (≈ 0.412 µM)
Staphylococcus aureus
  MIC: 100 µg/mL (≈ 206 µM)
Candida albicans [4]
  Ratio: 80

## CCOC(=O)C(Cc1ccc(OCc2cc(=O)oc3ccc4ccccc4c23)cc1)NC(=O)c1ccccc1 (stereo unspecified)
Candida albicans [1]
  MIC: 1.6 µg/mL (≈ 3.07 µM)
Aspergillus niger [3]
  Ratio: 40
Escherichia coli
  MIC: 100 µg/mL (≈ 192 µM)
Enterococcus faecalis
  MIC: 0.4 µg/mL (≈ 0.767 µM)
Aspergillus niger [2]
  MIC: 0.2 µg/mL (≈ 0.383 µM)

## CCOC(=O)c1cc(O)c(OCc2cc(=O)oc3ccc4ccccc4c23)c(O)c1
Pseudomonas aeruginosa
  MIC: 100 µg/mL (≈ 246 µM)
Candida albicans [1]
  MIC: 100 µg/mL (≈ 246 µM)
Escherichia coli
  MIC: 100 µg/mL (≈ 246 µM)
Enterococcus faecalis
  MIC: 0.2 µg/mL (≈ 0.492 µM)
Aspergillus niger [2]
  MIC: 100 µg/mL (≈ 246 µM)
Staphylococcus aureus
  MIC: 0.4 µg/mL (≈ 0.984 µM)

## CCOC(=O)c1cc(O)c(OCc2cc(=O)oc3cc(C)ccc23)c(O)c1
Pseudomonas aeruginosa
  MIC: 100 µg/mL (≈ 270 µM)
Candida albicans [1]
  MIC: 100 µg/mL (≈ 270 µM)
Escherichia coli
  MIC: 100 µg/mL (≈ 270 µM)
Enterococcus faecalis
  MIC: 0.2 µg/mL (≈ 0.54 µM)
Aspergillus niger [2]
  MIC: 100 µg/mL (≈ 270 µM)
Staphylococcus aureus
  MIC: 12.5 µg/mL (≈ 33.8 µM)

## CCOC(=O)c1cc(O)c(OCc2cc(=O)oc3ccc(OC)cc23)c(O)c1
Pseudomonas aeruginosa
  MIC: 100 µg/mL (≈ 259 µM)
Candida albicans [1]
  MIC: 100 µg/mL (≈ 259 µM)
Escherichia coli
  MIC: 100 µg/mL (≈ 259 µM)
Enterococcus faecalis
  MIC: 0.2 µg/mL (≈ 0.518 µM)
Aspergillus niger [2]
  MIC: 100 µg/mL (≈ 259 µM)
Staphylococcus aureus
  MIC: 0.8 µg/mL (≈ 2.07 µM)

## CCOC(=O)C(Cc1ccc(OCc2cc(=O)oc3ccc(OC)cc23)cc1)NC(=O)c1ccccc1 (stereo unspecified)
Pseudomonas aeruginosa
  MIC: 100 µg/mL (≈ 199 µM)
Candida albicans [1]
  MIC: 0.2 µg/mL (≈ 0.399 µM)
Aspergillus niger [3]
  Ratio: 40
Escherichia coli
  MIC: 100 µg/mL (≈ 199 µM)
Enterococcus faecalis
  MIC: 0.4 µg/mL (≈ 0.798 µM)
Aspergillus niger [2]
  MIC: 0.2 µg/mL (≈ 0.399 µM)
Staphylococcus aureus
  MIC: 100 µg/mL (≈ 199 µM)
Candida albicans [4]
  Ratio: 80

## OC(Cn1cncn1)(Cn1cncn1)c1ccc(F)cc1F [FLUCONAZOLE]
Candida albicans [1]
  MIC: 16 µg/mL (≈ 52.2 µM)
Aspergillus niger [2]
  MIC: 8 µg/mL (≈ 26.1 µM)

## CCOC(=O)C(Cc1ccc(OCc2cc(=O)oc3c(C)c(C)ccc23)cc1)NC(=O)c1ccccc1 (stereo unspecified)
Pseudomonas aeruginosa
  MIC: 100 µg/mL (≈ 200 µM)
Candida albicans [1]
  MIC: 0.8 µg/mL (≈ 1.6 µM)
Aspergillus niger [3]
  Ratio: 40
Escherichia coli
  MIC: 100 µg/mL (≈ 200 µM)
Enterococcus faecalis
  MIC: 0.2 µg/mL (≈ 0.4 µM)
Aspergillus niger [2]
  MIC: 0.2 µg/mL (≈ 0.4 µM)
Staphylococcus aureus
  MIC: 100 µg/mL (≈ 200 µM)

## CCOC(=O)C(Cc1ccc(OCc2cc(=O)oc3cc(C)cc(C)c23)cc1)NC(=O)c1ccccc1 (stereo unspecified)
Pseudomonas aeruginosa
  MIC: 100 µg/mL (≈ 200 µM)
Candida albicans [1]
  MIC: 1.6 µg/mL (≈ 3.2 µM)
Aspergillus niger [3]
  Ratio: 40
Escherichia coli
  MIC: 100 µg/mL (≈ 200 µM)
Enterococcus faecalis
  MIC: 0.2 µg/mL (≈ 0.4 µM)
Aspergillus niger [2]
  MIC: 0.2 µg/mL (≈ 0.4 µM)

## CCOC(=O)c1cc(O)c(OCc2cc(=O)oc3cc(OC)ccc23)c(O)c1
Pseudomonas aeruginosa
  MIC: 100 µg/mL (≈ 259 µM)
Candida albicans [1]
  MIC: 100 µg/mL (≈ 259 µM)
Escherichia coli
  MIC: 100 µg/mL (≈ 259 µM)
Enterococcus faecalis
  MIC: 0.8 µg/mL (≈ 2.07 µM)
Aspergillus niger [2]
  MIC: 100 µg/mL (≈ 259 µM)
Staphylococcus aureus
  MIC: 1.6 µg/mL (≈ 4.14 µM)

## CCOC(=O)C(Cc1ccc(OCc2cc(=O)oc3cc(C)ccc23)cc1)NC(=O)c1ccccc1 (stereo unspecified)
Pseudomonas aeruginosa
  MIC: 100 µg/mL (≈ 206 µM)
Candida albicans [1]
  MIC: 0.2 µg/mL (≈ 0.412 µM)
Aspergillus niger [3]
  Ratio: 40
Escherichia coli
  MIC: 100 µg/mL (≈ 206 µM)
Enterococcus faecalis
  MIC: 0.8 µg/mL (≈ 1.65 µM)
Aspergillus niger [2]
  MIC: 0.2 µg/mL (≈ 0.412 µM)
Candida albicans [4]
  Ratio: 80

## CCOC(=O)C(Cc1ccc(OCc2cc(=O)oc3c2ccc2ccccc23)cc1)NC(=O)c1ccccc1 (stereo unspecified)
Pseudomonas aeruginosa
  MIC: 100 µg/mL (≈ 192 µM)
Candida albicans [1]
  MIC: 12.5 µg/mL (≈ 24 µM)
Aspergillus niger [3]
  Ratio: 40
Escherichia coli
  MIC: 100 µg/mL (≈ 192 µM)
Enterococcus faecalis
  MIC: 0.2 µg/mL (≈ 0.383 µM)
Aspergillus niger [2]
  MIC: 0.2 µg/mL (≈ 0.383 µM)
Staphylococcus aureus
  MIC: 50 µg/mL (≈ 95.9 µM)

## CCOC(=O)c1cc(O)c(OCc2cc(=O)oc3cc(C)cc(C)c23)c(O)c1
Pseudomonas aeruginosa
  MIC: 100 µg/mL (≈ 260 µM)
Candida albicans [1]
  MIC: 100 µg/mL (≈ 260 µM)
Escherichia coli
  MIC: 100 µg/mL (≈ 260 µM)
Enterococcus faecalis
  MIC: 0.2 µg/mL (≈ 0.52 µM)
Aspergillus niger [2]
  MIC: 100 µg/mL (≈ 260 µM)
Staphylococcus aureus
  MIC: 0.8 µg/mL (≈ 2.08 µM)

## CCOC(=O)C(Cc1ccc(OCc2cc(=O)oc3ccc(Cl)cc23)cc1)NC(=O)c1ccccc1 (stereo unspecified)
Pseudomonas aeruginosa
  MIC: 100 µg/mL (≈ 198 µM)
Candida albicans [1]
  MIC: 50 µg/mL (≈ 98.8 µM)
Aspergillus niger [3]
  Ratio: 40
Enterococcus faecalis
  MIC: 0.2 µg/mL (≈ 0.395 µM)
Aspergillus niger [2]
  MIC: 0.2 µg/mL (≈ 0.395 µM)
Staphylococcus aureus
  MIC: 100 µg/mL (≈ 198 µM)

## CCOC(=O)c1cc(O)c(OCc2cc(=O)oc3cc(Cl)ccc23)c(O)c1
Pseudomonas aeruginosa
  MIC: 100 µg/mL (≈ 256 µM)
Candida albicans [1]
  MIC: 100 µg/mL (≈ 256 µM)
Escherichia coli
  MIC: 100 µg/mL (≈ 256 µM)
Enterococcus faecalis
  MIC: 3.12 µg/mL (≈ 8 µM)
Aspergillus niger [2]
  MIC: 100 µg/mL (≈ 256 µM)
Staphylococcus aureus
  MIC: 12.5 µg/mL (≈ 32 µM)

## CCOC(=O)c1cc(O)c(OCc2cc(=O)oc3c(C)c(C)ccc23)c(O)c1
Pseudomonas aeruginosa
  MIC: 100 µg/mL (≈ 260 µM)
Candida albicans [1]
  MIC: 100 µg/mL (≈ 260 µM)
Escherichia coli
  MIC: 100 µg/mL (≈ 260 µM)
Enterococcus faecalis
  MIC: 0.2 µg/mL (≈ 0.52 µM)
Aspergillus niger [2]
  MIC: 100 µg/mL (≈ 260 µM)
Staphylococcus aureus
  MIC: 0.2 µg/mL (≈ 0.52 µM)
